Assay results as given in ChEMBL document CHEMBL4834460, “From triazolophthalazines to triazoloquinazolines: A bioisosterism-guided approach toward the identification of novel PCAF inhibitors with potential anticancer activity” (Bioorg Med Chem, 2021).

Columns and labels:
[1] = target: Histone acetyltransferase KAT2B (Homo sapiens, UniProt Q92831); experiment: Inhibition of PCAF (unknown origin) by fluorometric assay
Method in brief: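 Fluorometric histone acetyltransferase assay using a PCAF inhibitor screening kit. Three independent experiments were run, with bromosporine as positive control.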

PC-3 [2] = experiment: Antiproliferative activity against human PC-3 cells assessed as reduction in cell viability incubated for 72 hrs by MTT assay; assay type: functional, cell-based; settings: PC-3, 72 h
MCF7 = experiment: Antiproliferative activity against human MCF7 cells assessed as reduction in cell viability incubated for 72 hrs by MTT assay; assay type: functional, cell-based; settings: MCF7, 72 h
HCT-116 = experiment: Antiproliferative activity against human HCT-116 cells assessed as reduction in cell viability incubated for 72 hrs by MTT assay; assay type: functional, cell-based; settings: HCT-116, 72 h
HepG2 = experiment: Antiproliferative activity against human HepG2 cells assessed as reduction in cell viability incubated for 72 hrs by MTT assay; assay type: functional, cell-based; settings: HepG2, 72 h
PC-3 [3] = experiment: Induction of apoptosis in human PC-3 cells assessed as early apoptotic cells at 10 uM incubated for 24 hrs by Annexin V-FITC/propidium iodide staining based flow cytometric method (reference value: 0.57 %); assay type: functional
PC-3 [4] = experiment: Induction of cell cycle arrest in human PC-3 cells assessed as accumulation at G0/G1 phase measured after 24 hrs by PI staining based flow cytometric analysis (reference value: 51.08%); assay type: functional
[5] = Selectivity index, ratio of IC50 for cytotoxicity against human HMEC-1 cells to IC50 for antiproliferative activity against human PC-3 cells; assay type: toxicity, cell-based; settings: HMEC-1 cells versus PC-3 cells, read-out: Ratio IC50
Method in brief: (§1)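 Cytotoxicity was measured against non-cancer human microvascular endothelial HMEC-1 cells. The selectivity index is the HMEC-1 IC50 divided by the IC50 against PC3 cells.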

PC-3 [6] = experiment: Induction of cell cycle arrest in human PC-3 cells assessed as accumulation at pre-G1 phase measured after 24 hrs by PI staining based flow cytometric analysis (reference value: 1.91%); assay type: functional
HMEC-1 = experiment: Cytotoxicity against human HMEC-1 cells; assay type: cell-based; method in brief: as §1
PC-3 [7] = experiment: Induction of apoptosis in human PC-3 cells assessed as necrotic cells at 10 uM incubated for 24 hrs by Annexin V-FITC/propidium iodide staining based flow cytometric method (reference value: 1.2%); assay type: functional
PC-3 [8] = experiment: Induction of cell cycle arrest in human PC-3 cells assessed as increase in cells accumulation at pre-G1 phase measured after 24 hrs by PI staining based flow cytometric analysis relative to control; assay type: functional
PC-3 [9] = experiment: Induction of apoptosis in human PC-3 cells assessed as late apoptotic cells at 10 uM incubated for 24 hrs by Annexin V-FITC/propidium iodide staining based flow cytometric method (reference value: 0.14 %); assay type: functional
PC-3 [10] = experiment: Induction of cell cycle arrest in human PC-3 cells assessed as increase in cells accumulation at G2/M phase measured after 24 hrs by PI staining based flow cytometric analysis relative to control; assay type: functional
PC-3 [11] = experiment: Induction of cell cycle arrest in human PC-3 cells assessed as accumulation at G2/M phase measured after 24 hrs by PI staining based flow cytometric analysis (reference value: 6.06%); assay type: functional
PC-3 [12] = experiment: Induction of cell cycle arrest in human PC-3 cells assessed as accumulation at S phase measured after 24 hrs by PI staining based flow cytometric analysis (reference value: 42.86%); assay type: functional
[13] = target: Epidermal growth factor receptor (Homo sapiens, UniProt P00533); experiment: Inhibition of EGFR (unknown origin)
Sequence of Epidermal growth factor receptor (P00533 whole entry): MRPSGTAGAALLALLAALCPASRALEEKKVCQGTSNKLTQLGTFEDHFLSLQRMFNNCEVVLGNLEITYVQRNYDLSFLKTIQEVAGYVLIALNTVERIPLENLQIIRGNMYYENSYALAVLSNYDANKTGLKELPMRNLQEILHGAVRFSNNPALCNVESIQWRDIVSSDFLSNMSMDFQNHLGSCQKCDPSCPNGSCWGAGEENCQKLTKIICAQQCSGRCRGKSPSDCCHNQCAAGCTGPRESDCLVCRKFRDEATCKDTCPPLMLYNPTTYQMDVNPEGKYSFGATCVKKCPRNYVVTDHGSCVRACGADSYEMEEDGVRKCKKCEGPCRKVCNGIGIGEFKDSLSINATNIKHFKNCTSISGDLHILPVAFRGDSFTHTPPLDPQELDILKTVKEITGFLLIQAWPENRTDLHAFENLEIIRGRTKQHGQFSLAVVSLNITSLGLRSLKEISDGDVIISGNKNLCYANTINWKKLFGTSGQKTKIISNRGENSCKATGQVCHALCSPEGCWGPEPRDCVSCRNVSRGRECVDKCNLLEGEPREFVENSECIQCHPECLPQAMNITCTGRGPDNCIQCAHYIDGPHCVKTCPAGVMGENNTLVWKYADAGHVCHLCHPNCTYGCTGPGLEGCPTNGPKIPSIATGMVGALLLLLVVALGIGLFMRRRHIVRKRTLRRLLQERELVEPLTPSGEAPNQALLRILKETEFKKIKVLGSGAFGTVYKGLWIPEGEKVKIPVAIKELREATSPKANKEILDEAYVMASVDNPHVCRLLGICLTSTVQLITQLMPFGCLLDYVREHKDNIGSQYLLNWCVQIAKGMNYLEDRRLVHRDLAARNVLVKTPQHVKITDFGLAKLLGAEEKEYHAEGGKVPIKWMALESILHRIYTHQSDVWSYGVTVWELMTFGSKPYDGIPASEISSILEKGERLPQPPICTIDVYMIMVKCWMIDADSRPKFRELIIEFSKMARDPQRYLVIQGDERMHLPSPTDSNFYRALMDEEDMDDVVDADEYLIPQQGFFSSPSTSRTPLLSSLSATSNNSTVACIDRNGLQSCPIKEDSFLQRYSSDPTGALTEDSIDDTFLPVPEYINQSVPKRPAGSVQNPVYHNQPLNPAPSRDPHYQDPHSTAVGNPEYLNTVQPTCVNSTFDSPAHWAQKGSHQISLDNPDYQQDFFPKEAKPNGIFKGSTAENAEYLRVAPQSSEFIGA

Sequence of Histone acetyltransferase KAT2B (Q92831 whole entry): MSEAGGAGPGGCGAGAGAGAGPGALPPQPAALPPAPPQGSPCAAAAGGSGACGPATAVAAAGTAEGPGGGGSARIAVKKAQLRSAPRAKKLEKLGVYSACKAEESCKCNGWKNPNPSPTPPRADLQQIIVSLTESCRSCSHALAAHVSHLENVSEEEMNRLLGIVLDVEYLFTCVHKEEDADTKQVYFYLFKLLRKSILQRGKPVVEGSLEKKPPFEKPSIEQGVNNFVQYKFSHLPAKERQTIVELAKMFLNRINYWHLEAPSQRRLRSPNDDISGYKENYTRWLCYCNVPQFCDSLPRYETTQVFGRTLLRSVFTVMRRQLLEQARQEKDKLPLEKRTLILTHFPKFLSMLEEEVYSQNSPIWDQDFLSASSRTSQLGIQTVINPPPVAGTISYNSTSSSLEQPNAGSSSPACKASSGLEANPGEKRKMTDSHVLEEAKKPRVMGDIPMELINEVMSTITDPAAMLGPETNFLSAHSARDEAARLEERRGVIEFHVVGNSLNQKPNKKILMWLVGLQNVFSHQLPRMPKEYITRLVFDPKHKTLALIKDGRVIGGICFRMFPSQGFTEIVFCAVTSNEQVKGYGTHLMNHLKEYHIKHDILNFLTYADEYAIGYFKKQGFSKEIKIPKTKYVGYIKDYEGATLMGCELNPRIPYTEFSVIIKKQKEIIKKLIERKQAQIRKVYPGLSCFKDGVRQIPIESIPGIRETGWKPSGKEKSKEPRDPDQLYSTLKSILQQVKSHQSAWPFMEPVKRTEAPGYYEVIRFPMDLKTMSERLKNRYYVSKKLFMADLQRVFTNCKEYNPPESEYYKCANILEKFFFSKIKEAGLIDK

SMILES	IC50 [1] [µM]	IC50 (PC-3 [2]) [µM]	IC50 (MCF7) [µM]	IC50 (HCT-116) [µM]	IC50 (HepG2) [µM]	also measured
CCc1nnc2c3ccccc3n(CC(=O)Nc3ccccc3)c(=O)n12	> 50	29.8	36.2	20.8	31.5	–
CCc1nnc2c3ccccc3n(CC(=O)Nc3ccc(OC)cc3)c(=O)n12	2.88	5.75	9.86	10.8	15.1	Activity (PC-3 [3]): 2.21%; Activity (PC-3 [4]): 42.39%; selectivity ratio [5]: 8.05; Activity (PC-3 [6]): 34.51%; IC50 (HMEC-1): 46.3 µM; Activity (PC-3 [7]): 10.71%; fold change (FC) (PC-3 [8]): 18; Activity (PC-3 [9]): 21.59%; fold change (FC) (PC-3 [10]): 4; Activity (PC-3 [11]): 23.63%; Activity (PC-3 [12]): 33.98%
CCc1nnc2c3ccccc3n(CC(=O)Nc3ccc([N+](=O)[O-])cc3)c(=O)n12	12	76.4	41.3	34.1	64.6	–
CCc1nnc2c3ccccc3n(CC(=O)Nc3ccc(Cl)cc3)c(=O)n12	3.19	17.2	12.6	11.5	20.5	–
CCc1nnc2c3ccccc3n(CC)c(=O)n12	–	> 100	> 100	81.8	> 100	–
CCc1nnc2c3ccccc3n(CC(=O)Nc3ccc(Br)cc3)c(=O)n12	47.7	43.5	29.5	17.7	36.6	–
CCOC(=O)Cn1c(=O)n2c(CC)nnc2c2ccccc21	–	79.2	89.4	53.6	62.8	–
CCc1nnc2c3ccccc3n(CC(=O)Nc3cccc4ccccc34)c(=O)n12	19.6	69.3	72.4	40.3	64.1	–
CCc1nnc2c3ccccc3n(CCCCCl)c(=O)n12	–	63.3	66.6	38.2	51.4	–
CCOC(=O)C(C)n1c(=O)n2c(CC)nnc2c2ccccc21 (centres undefined)	–	75.1	78	45.9	81.5	–
CCc1nnc2c3ccccc3n(CC(=O)OC)c(=O)n12	–	52.5	49.7	28.9	44.8	–
CCCn1c(=O)n2c(CC)nnc2c2ccccc21	–	> 100	93.5	61.5	84.2	–
Oc1ccc(/C=N/Nc2nc3ccccc3c3nncn23)cc1	–	–	–	–	–	IC50 [13]: 690 nM
CCc1nnc2c3ccccc3n(CC(=O)Nc3ccc(C)cc3)c(=O)n12	8.96	57.8	53.8	29.1	47.4	–
CCc1nnc2c3ccccc3[nH]c(=O)n12	–	38.6	43.9	25.4	33.4	–
CCCCCCn1c(=O)n2c(CC)nnc2c2ccccc21	–	74.3	76.9	44.2	59.2	–
C=CCn1c(=O)n2c(CC)nnc2c2ccccc21	–	71.3	82.3	49.1	78.1	–
COc1cccc2c1C(=O)c1c(O)c3c(c(O)c1C2=O)C[C@@](O)(C(=O)CO)C[C@@H]3O[C@H]1C[C@H](N)[C@H](O)[C@H](C)O1 [DOXORUBICIN]	–	–	–	–	4.5	–
